The list is not random: actives were taken first. Their share in the collection is about 1.5%.
PPC-1+TRAIL kill: compounds killing PPC-1 cancer cells with TRAIL present (potentiator screen, no TRAIL-free arm); cell killing (% activity), % at 4 µM or 5 µM; actives 0.41% (n = 220,000); AID 1443; PPC-1 cells + TRAIL, ATPLite viability luminescence;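 active means cell killing above 50% in the first pass at 4 µM, then a duplicate retest at 5 µM averaging 50% or more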;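 further: plate controls were cells with TRAIL plus DMSO for no effect and medium-only wells lacking cells for full effect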
FLuc act counter: firefly luciferase counter-screen for stimulation assays | ATPlite luciferase biochemical, luminescence, 10 min; 0 = ATP-free wells, 1 = DMSO control | 200,000 tested, under 10 active | P08659 | activation factor at 10 µM | AID 1027;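 active means luciferase activation factor, scaled between plate controls, of at least 2 with compound at 10 µM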
Target sequence (P08659 whole entry, looked up): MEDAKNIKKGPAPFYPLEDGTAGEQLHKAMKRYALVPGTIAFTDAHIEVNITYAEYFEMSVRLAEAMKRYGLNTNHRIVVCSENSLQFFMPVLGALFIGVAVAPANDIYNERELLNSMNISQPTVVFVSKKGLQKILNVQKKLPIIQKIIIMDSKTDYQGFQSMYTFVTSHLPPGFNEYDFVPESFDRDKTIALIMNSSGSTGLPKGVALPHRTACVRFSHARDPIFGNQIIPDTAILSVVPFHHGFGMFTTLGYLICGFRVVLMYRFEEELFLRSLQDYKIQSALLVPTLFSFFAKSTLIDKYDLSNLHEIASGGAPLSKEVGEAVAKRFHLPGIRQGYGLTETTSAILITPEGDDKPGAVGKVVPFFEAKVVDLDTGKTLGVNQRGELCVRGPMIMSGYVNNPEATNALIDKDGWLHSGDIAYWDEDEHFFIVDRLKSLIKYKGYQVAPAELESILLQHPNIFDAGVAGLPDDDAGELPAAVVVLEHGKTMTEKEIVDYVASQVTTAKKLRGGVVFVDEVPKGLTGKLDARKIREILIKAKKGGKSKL
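Assay system – cell-free luciferase reagent · Medium – PBS-based ATP solution · Dosing – test compounds dosed from 2 mM stocks in 100% DMSO · Timing – 10 min, room temperature · Technique – light output (luminescence) · Measure – luminescence gain marking luciferase activators · Controls – No-ATP low control, compound-free enzyme-plus-ATP high control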
TRAIL sens C8: caspase-8 TRAIL sensitization | NB7+C8 cells + TRAIL, ATPlite viability luminescence | AID 624354 | actives 1% (n = 360,000) | inhibition (viability loss, TRAIL sensitization), % at 10 µM;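 active means compounds causing at least 50% loss of cell viability in the single-dose screen, relative to plate controls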
FLuc inh counter: counter-screen for luciferase assay inhibitors: firefly luciferase inhibition; P08659; ATPLite firefly luciferase biochemical luminescence, 10 min; inhibition, % at 10 µM; actives 1.5% (n = 200,000); AID 1006;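 active means inhibition above about 50% when tested at 10 µM, limit read from the data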
* marks the source's active call; other numbers are inactive results; . = no result given; ! = not active in a repeat.

SMILES | PPC-1+TRAIL kill | FLuc act counter | TRAIL sens C8 | FLuc inh counter
Cc1ccc(S(=O)(=O)NC(=O)Nc2ccc(Cl)cn2)cc1 | 20 | 1 | 5 | -2
O=C(c1cccs1)N1C[C@H](O)[C@@H](n2cc(C3CC3)nn2)C[C@@H]1c1ccccc1 | . | . | -7 | .
COc1ccccc1N1CCN(C(=O)CC(NC(=O)c2ccccc2Cl)c2ccccc2)CC1 (stereo unspecified) | . | . | 2 | .
CC1CCN(c2ccc(-c3ccc(NC(=O)C(F)(F)F)cc3)nn2)CC1 | . | . | 89* | .
CCOc1ncccc1C(=O)OCC(=O)Nc1c(C)cc(C)cc1C | -10 | 1.1 | 4 | -9
CCNC(=S)NNC(=O)c1cc(-c2cccnc2)nc2ccccc12 | 3 | 0.6 | 2 | 44
COc1cc(OC)c(N(C)C(=O)c2cn(C)c(=O)c3cc(OC)c(OC)cc23)cc1Cl | . | . | 6 | .
CC(=O)c1cc(F)ccc1OCC(=O)Nc1ccc2c(c1)OCO2 | . | . | 66* | .
Cc1cc(Cl)ccc1OCC(=O)OCC(=O)N(CC(C)C)c1c(N)n(Cc2ccccc2)c(=O)[nH]c1=O | . | . | 10 | .
CC1(C)N=C(N)N=C(N)N1c1cccc(C#N)c1 | . | . | 82* | .
COc1cccc2cc(C(=O)Nc3cccc(C)n3)c(=O)oc12 | 5 | 0.5 | 10 | 54*
Cc1ccc(NC(=O)c2c(C)nc3ccccn23)cc1C | 24 | 0.3 | 19 | 67*
CCOc1ccc(C(=O)NC(Cc2ccccc2)C(=O)OC)cc1 (stereo unspecified) | 19 | 0.5 | 5 | 53*
CC1(c2ccccc2)NC(=O)N(CC(=O)NCC2CCCO2)C1=O (stereo unspecified) | . | . | -3 | .
O=c1[nH]c2ccccc2cc1-c1nnn(-c2ccc(Cl)c(Cl)c2)n1 | . | . | -14 | .
CN=c1scc(C)n1/N=C/c1ccc(O)cc1 | 41 | 0.5 | 39 | 54*
Cc1ccc(C(=O)Nc2cccc(C(F)(F)F)c2)cc1NC(=O)c1nccnc1N | -8 | . | 54*! | .
O=C(NC(=S)Nc1ccc2c(c1)OCCO2)c1ccccc1 | 11 | 0.3 | 27 | 68*
O=C(Nc1nccs1)c1ccc(-c2ccc(F)cc2)o1 | 49 | 0.2 | 54* | 78*
O=c1c2ccccc2nnn1CSc1nnc2sc3ccccc3n12 | 40 | 0.4 | . | 58*
Cc1ccc(Nc2nc(CSc3nnnn3C)cs2)cc1 | 30 | 0.4 | 51* | 62*
N/C(=N\OC(=O)c1cc(Br)ccc1Cl)c1ccccn1 | 36 | 0.5 | 48 | 52*
O=C(N/N=C/c1ccc(Cl)cc1)c1ccc2c(c1)OCO2 | . | . | 37 | .
Cn1c2ccccc2c(=O)c2cc(C#CC3=CCCCC3)ccc21 | . | . | 43 | .
Cc1cccc(NS(=O)(=O)c2cc3c(cc2C)n(C)c(=O)c(=O)n3C)c1 | . | . | 9 | .
SMILES | PPC-1+TRAIL kill | FLuc act counter | TRAIL sens C8 | FLuc inh counter
Cc1cc(-c2cn3ccccc3n2)c(C)n1-c1ccccc1 | 4 | 0.1 | 64* | 94*
COc1ccc(C(=O)Nc2cc(C)c(NC(=O)c3ccccn3)cn2)cc1 | . | . | 69* | .
CCCC(=O)Nc1c(-c2ccccc2)[nH][nH]c1=O | . | . | -7 | .
O=C(Nc1ccccc1)NN(C(=O)CCl)c1ccccc1 | . | . | 97* | .
CCCCNC(=O)C1(C)CCCCN1Cc1ccc(OCc2ccccc2)cc1 (stereo unspecified) | . | . | 14 | .
COc1ccc(-c2nnc(-c3ccc(C)cc3)o2)cc1 | . | . | 32 | .
CCCC(=O)N(Cc1cc2cc(OC)ccc2[nH]c1=O)c1ccccc1OC | . | . | 3 | .
CC(=O)Nc1ccc(NC(=O)C(F)(F)F)cc1 | 21 | 1 | 2 | -2
N#C/C(=N\Nc1ccccc1)C(=N)N1CCCCC1 | 20 | 0.4 | 29 | 61*
COCC(C)NS(=O)(=O)c1ccc(C(=O)NC(Cc2ccccc2)c2ccccc2)cc1 (stereo unspecified) | . | . | -2 | .
C/C(=N\OC(=O)c1ccc(F)cc1)c1nccs1 | -5 | 0.1 | -10 | 87*
COc1cccc(/C=C2\Oc3ccc(O)cc3C2=O)c1O | . | . | 65* | .
COc1cccc(-c2ncc3ccccc3c2COC(=O)N2CCCCC2)c1 | . | . | 8 | .
COc1ccc(O)c(/C=N/N=C2/C(=O)Nc3ccccc32)c1 | 3 | 0.2 | 16 | 81*
O=C(Nc1ncc(Cc2ccc(SC(F)F)cc2)s1)c1ccccc1 | 12 | 1 | 33 | -4
Cc1ccc(CC2(c3ccccc3)NC(=O)NC2=O)cc1 (stereo unspecified) | . | . | 6 | .
CCN(CC)c1ccc(C=C2C(=O)OC3(CCCCC3)OC2=O)cc1 | 28 | 1 | -2 | -5
N/C(=N\OC(=O)c1ccc2c(c1)OCO2)c1cccc(Br)c1 | 7 | 0 | 0 | 96*
Cc1ccc2nc(-c3ccc(NC(=O)COC(=O)c4ccc(Br)o4)cc3)sc2c1 | 50 | 0.7 | 75* | 32
O=C(NCc1ccccc1Br)c1cccc2c1C(=O)c1ccc(-c3ccc(OC(F)(F)F)cc3)cc1S2(=O)=O | . | . | 54* | .
CCn1c(-c2cc(-c3cc(C)ccc3C)nc3ccccc23)n[nH]c1=S | 3 | 1.1 | -11 | -10
CNS(=O)(=O)c1cccc(C(=O)OCC(=O)c2ccc3c(c2)OCCO3)c1 | . | . | 43 | .
Fc1ccc(-n2nnc(-c3cnc4ccccc4c3)n2)cc1 | 43 | 0.3 | 61* | 74*
O=C(COc1ccccc1Cl)Nc1ccc(Cl)cn1 | 38 | 0.3 | 50* | 69*
C/C(=N\NC(=O)c1cccs1)c1ccncc1 | . | . | 0 | .
SMILES | PPC-1+TRAIL kill | FLuc act counter | TRAIL sens C8 | FLuc inh counter
CCn1c(SCC(=O)NCc2ccco2)nc2ccccc2c1=O | -9 | 1 | -13 | 1
O=C(N/N=C\c1ccncc1)c1ccccc1O | 0 | 0.3 | 29 | 69*
COc1ccccc1CC(NC(C)=O)C(=O)NC1CCN(C(=O)c2ccc(C)cc2)CC1 (stereo unspecified) | . | . | 24 | .
COc1ccccc1C/C(N)=N/OC(=O)c1cccc([N+](=O)[O-])c1 | 15 | 1 | 76* | -1
COC(c1ccccc1)c1nc2ccccc2[nH]c1=O (stereo unspecified) | . | . | -12 | .
CN(C)/C=C1\Oc2ccc3ccccc3c2C1=O | -2 | 0.9 | 2 | 8
C=CCN1CCN(C(=O)CCc2ccccc2)CC1 | . | . | 10 | .
O=C(N/N=C/c1ccc(N2CCOCC2)cc1)c1ccccn1 | 21 | . | 37 | .
N=c1n(CCN2CCOCC2)c2ccccc2n1CC(=O)c1ccc(Cl)c(Cl)c1 | 0 | 1 | 11 | -2
Cc1ccc(NC(=O)c2cc(C)n(-c3cccc(C)c3)c2C)cc1 | 20 | 0.3 | 30 | 74*
C#CCOCCOCCOCCNc1nc(N2CCN(C(=O)CCCCCCCCCCNC(=O)[C@H]([C@@H](C)CC)n3cc(CCCCCN)nn3)CC2)nc(N2CCN(C(=O)CCCCCCCCCCNC(=O)[C@H]([C@@H](C)CC)n3cc(CCCCN=C(N)N)nn3)CC2)n1 | . | . | 51* | .
O=C1C(Nc2ccccc2)=C/C(=N/S(=O)(=O)c2cccs2)c2ccccc21 | 22 | 0.9 | 97* | 13
O=C(/C=C/c1ccc(Cl)c([N+](=O)[O-])c1)Nc1cccnc1 | 4 | 1 | -9 | 3
COc1ccc(C2=NN(C(=O)COC(=O)c3ccc(S(C)(=O)=O)c([N+](=O)[O-])c3)C(c3ccco3)C2)cc1 (stereo unspecified) | . | . | 90* | .

Screens deposited in PubChem BioAssay by Sanford-Burnham Center for Chemical Genomics.
